Assay results as given in ChEMBL document CHEMBL3272032, “Antifolate studies. Activities of 40 potential antimalarial compounds against sensitive and chlorguanide triazine resistant strains of folate-requiring bacteria and Escherichia coli” (J Med Chem, 1977).
The source made the active and inactive calls. No cut-off for these calls is given here.

Columns and labels:
[1] = tested on: Plasmodium berghei; assay: Antimalarial activity against Plasmodium berghei infected in sc dosed mouse assessed as active dose required to increase of 100% in mean survival time; format: functional; conditions: read-out: MED
In short: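 Mice received a standard blood-induced P. berghei inoculum and were then treated with one subcutaneous dose of compound suspended in peanut oil. The minimum active dose is the lowest dose that raised mean survival time by 100%.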

[2] = tested on: Pediococcus; assay: Antibacterial activity against chlorguanide triazine-resistant Pediococcus cerevisiae ATCC 808 assessed as reduction in growth in presence of 0.001 ug/ml folinic acid; format: functional
In short: (§1)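 Folate-requiring strains grown in medium with folic acid, 0.002 µg/ml for S. faecium and 0.001 µg/ml for L. casei; P. cerevisiae given folinic acid, 0.001 µg/ml. Resistant substrains came from serial transfer in rising chlorguanide triazine, and the most resistant were used. Compounds tested up to 1000 µg/ml, or 100 µg/ml when supply was limited. Growth read as Klett turbidity; IC50 is the µM concentration giving 50% growth inhibition.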

[3] = tested on: Pediococcus; assay: Antibacterial activity against sensitive Pediococcus cerevisiae ATCC 808 assessed as reduction in growth in presence of 0.001 ug/ml folinic acid; format: functional
In short: (§2)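 P. cerevisiae grown with folinic acid at 0.001 μg/ml in the earlier-described medium. Turbidity read on a Klett-Summerson colorimeter. IC50 is the micromolar concentration reducing growth to 50% of control. Top concentration was 1000 μg/ml, or 100 μg/ml when supply was limited.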

[4] = Antibacterial activity against sensitive Pediococcus cerevisiae ATCC 808 assessed as reduction; format: functional; in short: as §2
[5] = tested on: Enterococcus faecium; assay: Antibacterial activity against chlorguanide triazine-resistant Streptococcus faecium ATCC 8043 assessed as reduction in growth in presence of 0.002 ug/ml folic acid; format: functional, organism-based; in short: as §1
[6] = tested on: Plasmodium berghei; assay: Antimalarial activity against Plasmodium berghei infected in sc dosed mouse assessed as dose required to survivors for period of 60 days; format: functional
In short: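 Mice infected with a blood-induced P. berghei inoculum were given one subcutaneous dose in peanut oil. Survivors at 60 days counted as cured. The minimum curative dose is the lowest dose that cured any mouse.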

[7] = tested on: Escherichia coli; assay: Antibacterial activity against sensitive Escherichia coli ATCC 10536 assessed as reduction in growth in presence of p-aminobenzoic acid; format: functional, organism-based
In short: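 Reversal test. Drug inhibition was challenged with PABA in Sahyun et al. medium plus 0.6% acid-hydrolyzed casein. Growth read as turbidity on a Klett-Summerson colorimeter. Scored as reversal or nonreversal of the drug inhibition.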

[8] = tested on: Lacticaseibacillus casei; assay: Antibacterial activity against sensitive Lactobacillus casei ATCC 7469 assessed as reduction; format: functional, organism-based; in short: as §1
[9] = tested on: Enterococcus faecium; assay: Antibacterial activity against sensitive Streptococcus faecium ATCC 8043 assessed as reduction in growth; format: functional, organism-based; in short: as §1
[10] = tested on: Enterococcus faecium; assay: Antibacterial activity against chlorguanide triazine-resistant Streptococcus faecium ATCC 8043 assessed as reduction in growth; format: functional, organism-based; in short: as §1
[11] = tested on: Pediococcus; assay: Fold increase in resistance, ratio of IC50 for chlorguanide triazine-resistant Pediococcus cerevisiae ATCC 808 to IC50 for sensitive Pediococcus cerevisiae ATCC 808; format: functional
In short: (§3)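 Resistant substrains were made by serial transfer in rising concentrations of cycloguanil, and the most resistant isolate of each organism was used. Both strains were assayed turbidimetrically under identical conditions. FIR = IC50 of the resistant strain divided by IC50 of the sensitive parent.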

[12] = tested on: Lacticaseibacillus casei; assay: Antibacterial activity against sensitive Lactobacillus casei ATCC 7469 assessed as reduction in growth in presence of 0.001 ug/ml folic acid; format: functional, organism-based
In short: (§4)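 Folate-requiring strains in the medium of the earlier assay method. Folic acid was 0.002 μg/ml for S. faecium and 0.001 μg/ml for L. casei. Turbidity read on a Klett-Summerson colorimeter. IC50 is the micromolar concentration reducing growth to 50% of control. Top concentration was 1000 μg/ml, or 100 μg/ml if supply was limited.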

[13] = tested on: Lacticaseibacillus casei; assay: Antibacterial activity against chlorguanide triazine-resistant Lactobacillus casei ATCC 7469 assessed as reduction in growth; format: functional, organism-based; in short: as §1
[14] = tested on: Lacticaseibacillus casei; assay: Fold increase in resistance, ratio of IC50 for chlorguanide triazine-resistant Lactobacillus casei ATCC 7469 to IC50 for sensitive Lactobacillus casei ATCC 7469; format: functional; in short: as §3
[15] = Antibacterial activity against chlorguanide triazine-resistant Pediococcus cerevisiae ATCC 808 assessed as reduction in growth; format: functional; in short: as §1
[16] = tested on: Enterococcus faecium; assay: Antibacterial activity against sensitive Streptococcus faecium ATCC 8043 assessed as reduction in growth in presence of 0.002 ug/ml folic acid; format: functional, organism-based; in short: as §4
[17] = tested on: Lacticaseibacillus casei; assay: Antibacterial activity against chlorguanide triazine-resistant Lactobacillus casei ATCC 7469 assessed as reduction in growth in presence of 0.001 ug/ml folic acid; format: functional, organism-based; in short: as §1
[18] = tested on: Escherichia coli; assay: Antibacterial activity against sensitive Escherichia coli ATCC 10536 assessed as reduction in growth; format: functional, organism-based
In short: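 Growth inhibition in Sahyun et al. medium plus 0.6% acid-hydrolyzed casein. Growth read as turbidity on a Klett-Summerson photoelectric colorimeter. IC50 is the micromolar concentration giving 50% growth inhibition. Top concentration was 1000 μg/ml, or 100 μg/ml when compound was limited.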

[19] = tested on: Enterococcus faecium; assay: Fold increase in resistance, ratio of IC50 for chlorguanide triazine-resistant Streptococcus faecium ATCC 8043 to IC50 for sensitive Streptococcus faecium ATCC 8043; format: functional
In short: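 Resistant S. faecium substrain raised by serial transfer in increasing chlorguanide triazine. IC50 (µM, 50% growth inhibition by turbidity) was found for resistant and parent strains in folic acid (0.002 µg/ml) medium. Fold increase taken as IC50 resistant / IC50 sensitive.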

Row | SMILES | minimal effective dose [1] [mg/kg] | inhibition [2] | inhibition [3] | IC50 [4] [nM] | inhibition [5] | MCD [6] [mg/kg] | inhibition [7] | IC50 [8] [nM] | IC50 [9] [nM] | IC50 [10] [nM] | Ratio IC50 [11] | inhibition [12] | IC50 [13] [nM] | Ratio IC50 [14] | IC50 [15] [nM] | inhibition [16] | inhibition [17] | IC50 [18] [nM] | Ratio IC50 [19]
1 | Nc1nc(N)c2cc(SCc3ccc(Cl)cc3)ccc2n1 | 320 | inactive | inactive | 50 | inactive | 640 | Active | 200 | 40 | 1000 | 28 | inactive | 40 | 0.2 | 1400 | inactive | inactive | 2900 | 25
2 | Nc1nc(N)c2cc(Oc3cc(Cl)cc(Cl)c3)ccc2n1 | 320 | inactive | inactive | 120 | inactive | 640 | Active | 250 | 9 | 1300 | 11.7 | inactive | 40 | 0.16 | 1400 | inactive | inactive | 2000 | 144
3 | CN(Cc1cnc2nc(N)nc(N)c2n1)c1ccc(C(=O)N[C@@H](CCC(=O)O)C(=O)O)cc1 [METHOTREXATE] | > 640 | inactive | inactive | 400 | Active | >640 | Active | 0.06 | 2 | 10 | 4 | Active | 0.01 | 0.17 | 1500 | Active | Active | 143000 | 5
4 | CC(C)c1nc2nc(N)nc(N)c2nc1C(C)C | 640 | inactive | inactive | 70 | inactive | 640 | Active | 3200 | 5 | 300 | 7 | inactive | 500 | 0.16 | 500 | inactive | inactive | 8100 | 60
5 | Nc1nc(N)c2cc(Sc3ccc(Cl)cc3)ccc2n1 | 5 | inactive | inactive | 28 | inactive | 40 | Active | 28 | 1 | 180 | 14.3 | inactive | 10 | 0.36 | 400 | inactive | inactive | 400 | 180
6 | N=C(N)N/N=C(\c1ccc(F)cc1)c1ccc(C(F)(F)F)cc1 | 40 | Active | Active | 22000 | Active | 160 | Active | 31000 | 64000 | 35000 | 1 | Active | 30000 | 1 | 21000 | Active | Active | 17000 | 0.6
